Published values gathered from unrelated publications.
Protocols differ between the studies behind these lines.
Target: MAP/microtubule affinity-regulating kinase 4 (MARK4, Homo sapiens, UniProt Q96L34)
Sequence (Q96L34 1-752, as in one of the studies): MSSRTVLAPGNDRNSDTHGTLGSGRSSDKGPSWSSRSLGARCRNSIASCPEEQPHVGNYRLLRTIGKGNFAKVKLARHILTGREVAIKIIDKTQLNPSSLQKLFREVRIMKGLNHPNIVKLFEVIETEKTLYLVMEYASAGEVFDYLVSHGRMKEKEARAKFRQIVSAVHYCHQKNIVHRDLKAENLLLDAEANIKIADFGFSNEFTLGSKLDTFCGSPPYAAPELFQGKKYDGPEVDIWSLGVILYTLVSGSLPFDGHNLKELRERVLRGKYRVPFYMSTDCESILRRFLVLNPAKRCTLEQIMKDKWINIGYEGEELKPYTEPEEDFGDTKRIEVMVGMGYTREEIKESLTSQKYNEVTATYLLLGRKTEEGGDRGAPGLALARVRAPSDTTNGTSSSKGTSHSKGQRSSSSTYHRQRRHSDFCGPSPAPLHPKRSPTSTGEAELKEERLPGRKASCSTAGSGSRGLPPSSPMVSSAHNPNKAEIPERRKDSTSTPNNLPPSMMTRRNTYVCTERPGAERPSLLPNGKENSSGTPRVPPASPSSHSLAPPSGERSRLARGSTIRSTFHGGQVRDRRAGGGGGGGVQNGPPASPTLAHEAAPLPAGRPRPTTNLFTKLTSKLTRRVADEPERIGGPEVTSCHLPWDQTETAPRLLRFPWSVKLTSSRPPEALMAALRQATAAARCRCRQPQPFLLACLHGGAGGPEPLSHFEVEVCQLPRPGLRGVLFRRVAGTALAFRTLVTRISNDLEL

Structure (SMILES)	effect on	mode	method	concentration	measurement	value
Cn1cc(-c2cc(F)cc(N3CCn4c(cc5c4CCCC5)C3=O)c2CO)cc(Nc2ccc(N3CCN(C4COC4)CC3)cn2)c1=O	enzyme activity	inhibitor	–	0.1 µM	inhibition	9%
CC(C)(C)c1cc(C=C(C#N)C#N)cc(Br)c1O	enzyme activity	inhibitor	–	0.5 µM	remaining activity	103%
Cn1cc(-c2cccc(N3CCc4c(sc5c4CC(C)(C)C5)C3=O)c2CO)cc(Nc2ccncn2)c1=O	enzyme activity	inhibitor	–	1 µM	inhibition	3%
Nc1ncc(-c2nc(N3CCOCC3)nc(N3CCOCC3)n2)c(C(F)F)n1	binding	–	competition with immobilised ligand	10 µM	remaining binding	90%
Cc1nn(C)cc1-c1nc2c(N3CCN(Cc4ccc(Cl)cc4)CC3)c(Cl)cnc2[nH]1	binding	–	competition with immobilised ligand	1 µM	remaining binding	29%
COc1ncccc1-c1cnn2ccc(N3CCN(C(=O)OC(C)C)CC3)nc12	binding	–	competition with immobilised ligand	1 µM	remaining binding	100%
COc1cc(Nc2ncc(F)c(Nc3ccc4c(n3)NC(=O)C(C)(C)O4)n2)cc(OC)c1OC	binding	–	competition with immobilised ligand	10 µM	inhibition	99%
O=c1[nH]c2ccccc2n1C1CCN(Cc2ccc(-c3[nH]c4cc5ncnc5cc4nc3-c3ccccc3)cc2)CC1	cell-free assay	–	–	0.5 µM	remaining signal	102%
Cn1cncc1[C@@](O)(COc1ccc(C#N)cc1-c1ccc(OC(F)(F)F)cc1)c1ccc(C#N)cc1	cell-free assay	–	competition with immobilised ligand	1 µM	remaining binding	100%
